In ChEMBL document CHEMBL1141143, “Novel 17beta-substituted conformationally constrained neurosteroids that modulate GABA A receptors” (J Med Chem, 2005):

Biological target: GABA-A receptor; anion channel (Rattus norvegicus) (UniProt O09028+P15431+P18506+P18508+P19969+P20236+P23574+P23576+P28471+P28473+P30191+P62813+P63079+P63138+Q91ZM7+Q9ES14)
Experiment: Displacement of [3H]EBOB from GABA-A receptors of rat cerebellum
Assay type: tissue-based
In short: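 Rat cerebellar synaptosomal membranes: homogenized in 0.32 M sucrose, differentially centrifuged, water-lysed, Tris HCl (pH 7.4) washed, frozen; thawed membranes spun in 50 mM Tris HCl with 0.2 M NaCl. Incubated 2 h at 25 °C with 1 nM [3H]EBOB; nonspecific binding with 50 µM picrotoxin. Duplicates filtered on GF/B. Specific binding ratio with/without steroid fitted by nonlinear regression; mean ± SEM.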

| SMILES | Ks [nM] |
| --- | --- |
| C#C[C@H](OC)[C@H]1CC[C@H]2[C@@H]3CC[C@H]4C[C@H](O)CC[C@]4(C)[C@H]3CC[C@]12C | 924 |
| C#C[C@@H](OC)[C@H]1CC[C@H]2[C@@H]3CC[C@H]4C[C@H](O)CC[C@]4(C)[C@H]3CC[C@]12C | 802 |
| Cc1ccc(C#C[C@H]2CC[C@H]3[C@@H]4CC[C@H]5C[C@H](O)CC[C@]5(C)[C@H]4CC[C@]23C)cc1 | 4100 |
| C=C=C[C@@H](O)[C@H]1CC[C@H]2[C@@H]3CC[C@H]4C[C@H](O)CC[C@]4(C)[C@H]3CC[C@]12C | 2.8 |
| COc1ccc(C#C[C@H](O)[C@H]2CC[C@H]3[C@@H]4CC[C@H]5C[C@H](O)CC[C@]5(C)[C@H]4CC[C@]23C)cc1 | 1640 |
| C#C[C@@H](O)[C@H]1CC[C@H]2[C@@H]3CC[C@H]4C[C@H](O)CC[C@]4(C)[C@H]3CC[C@]12C | 145 |
| C[C@]12CC[C@@H](O)C[C@@H]1CC[C@@H]1[C@@H]2CC[C@]2(C)[C@@H](C#CBr)CC[C@@H]12 | 350 |
| C=C=C[C@H](O)[C@H]1CC[C@H]2[C@@H]3CC[C@H]4C[C@H](O)CC[C@]4(C)[C@H]3CC[C@]12C | 810 |
| COc1ccc(C#C[C@@H](O)[C@H]2CC[C@H]3[C@@H]4CC[C@H]5C[C@H](O)CC[C@]5(C)[C@H]4CC[C@]23C)cc1 | 870 |
| C#C[C@H](O)[C@H]1CC[C@H]2[C@@H]3CC[C@H]4C[C@H](O)CC[C@]4(C)[C@H]3CC[C@]12C | 494 |
| CC(=O)[C@H]1CC[C@H]2[C@@H]3CC[C@H]4C[C@H](O)CC[C@]4(C)[C@H]3CC[C@]12C | 198 |
| C#CC(=O)[C@H]1CC[C@H]2[C@@H]3CC[C@H]4C[C@H](O)CC[C@]4(C)[C@H]3CC[C@]12C | 844 |
| CC(O)C#C[C@H]1CC[C@H]2[C@@H]3CC[C@H]4C[C@H](O)CC[C@]4(C)[C@H]3CC[C@]12C (stereo partly drawn) | 946 |
